Results published in ChEMBL document CHEMBL4017549, “Structural Basis of Inhibition of ERα-Coactivator Interaction by High-Affinity N-Terminus Isoaspartic Acid Tethered Helical Peptides” (J Med Chem, 2017).

Target: T1, Progesterone receptor (Homo sapiens, UniProt P06401)
T1 sequence (P06401 whole entry): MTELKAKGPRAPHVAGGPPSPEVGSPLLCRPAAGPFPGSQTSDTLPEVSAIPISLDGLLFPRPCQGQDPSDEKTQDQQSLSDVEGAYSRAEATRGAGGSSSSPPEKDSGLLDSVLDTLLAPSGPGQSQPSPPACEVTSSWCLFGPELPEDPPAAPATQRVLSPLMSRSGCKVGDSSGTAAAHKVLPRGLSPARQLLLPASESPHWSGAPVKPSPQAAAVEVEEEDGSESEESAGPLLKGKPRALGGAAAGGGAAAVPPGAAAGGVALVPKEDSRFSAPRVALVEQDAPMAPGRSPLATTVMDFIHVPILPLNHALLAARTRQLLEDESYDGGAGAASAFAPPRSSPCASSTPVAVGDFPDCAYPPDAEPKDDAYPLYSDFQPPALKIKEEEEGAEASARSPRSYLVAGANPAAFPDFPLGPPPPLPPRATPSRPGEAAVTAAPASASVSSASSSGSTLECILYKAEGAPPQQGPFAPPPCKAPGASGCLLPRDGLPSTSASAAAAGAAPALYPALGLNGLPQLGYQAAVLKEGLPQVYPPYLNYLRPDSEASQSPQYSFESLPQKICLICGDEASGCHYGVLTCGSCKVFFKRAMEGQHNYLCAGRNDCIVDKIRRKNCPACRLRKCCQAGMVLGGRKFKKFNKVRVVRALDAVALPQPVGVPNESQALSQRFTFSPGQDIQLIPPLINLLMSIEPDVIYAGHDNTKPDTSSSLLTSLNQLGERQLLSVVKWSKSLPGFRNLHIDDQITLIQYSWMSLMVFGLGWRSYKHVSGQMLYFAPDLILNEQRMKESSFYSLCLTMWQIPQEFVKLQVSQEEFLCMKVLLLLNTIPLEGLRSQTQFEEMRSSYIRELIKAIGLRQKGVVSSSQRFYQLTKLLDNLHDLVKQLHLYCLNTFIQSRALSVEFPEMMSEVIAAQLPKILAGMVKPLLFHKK
Assay: Binding affinity to recombinant human GST-tagged PGR LBD (678 to 933 residues) expressed in Escherichia coli BL21 star(DE3) after 40 mins in presence of progesterone by fluorescence polarization assay
Summary of the method: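 FITC-labelled peptide at 10 nM final with increasing GST-PgR LBD in 20 mM Tris-HCl pH 8.0, 150 mM NaCl, 5% glycerol, 1 mM TCEP plus 10 μM progesterone. 40 min dark incubation, polarization at 298 K (ex 480/em 535 nm). KD by nonlinear regression against protein concentration.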

`CC[C@H](C)[C@@H]1NC(=O)C[C@H](NC(=O)[C@H](CCCNC(=N)N)NC(=O)CCNC(=S)Nc2ccc3c(c2)C(=O)OC32c3ccc(O)cc3Oc3cc(O)ccc32)C(=O)NCC(C(=O)N[C@@H](CCCNC(=N)N)C(=O)NC(CC(C)(C)C)C(=O)NC(CC(C)(C)C)C(=O)N[C@@H](CCC(N)=O)C(N)=O)NC(=O)C(CC(C)(C)C)NC1=O` (stereo partly specified) showed a Kd of 248 nM.
